Measurements published in PMC9053608 (RSC Advances, 2020).
Marks after values point to notes of the source that are not given here. Ends that are not written are not given here.

Columns and labels:
[1] = tested on: young human fibroblast primary cell culture; experiment: MTT cytotoxicity assay; format: cell-based; conditions: 37 °C, 5% FBS, mean ± SD (n = 3); for Cellular Viability (%), Fibroblast cells, 2 h: peptide 200 μg mL−1, 2 h; for Cellular Viability (%), Fibroblast cells, 24 h: peptide 200 μg mL−1, 24 h; for Cellular Viability (%), Fibroblast cells, 48 h: peptide 200 μg mL−1, 48 h
How it was run: (§1)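 Cells (1 × 10^4 per well) adhered for 14 h at 37 °C in humidified 5% CO2. Medium was then replaced with equal volumes of supplemented RPMI (10%) and peptide solution (200–6.25 μg mL−1), giving 5% final FBS. After 2, 24 or 48 h, MTT (5 mg mL−1 stock) was added for 4 h at 37 °C. Formazan was dissolved in DMSO and read at A570; mean ± S.D., n = 3.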

[2] = tested on: S. aureus ATCC 25923; experiment: Antibacterial activity, microdilution assay; format: cell-based; conditions: microdilution (CLSI), 96-well, 24 h at 37 °C, absorbance 620 nm, n = 2
How it was run: (§2)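 MIC by CLSI broth microdilution. Peptide solutions at 200, 100, 50, 25, 12.5 and 6.2 μg mL−1 were mixed 9:1 with bacterial inoculum (5 × 10^6 CFU mL−1). Plates were incubated 24 h at 37 °C and read at A620. […] Duplicate runs (n = 2).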

[3] = tested on: MDA-MB-468 cells; experiment: Morphologic changes by phase-contrast microscopy; format: cell-based, human; conditions: phase-contrast microscopy 20×, peptide at 134,61 μM, 24 h
How it was run: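 MDA-MB-468 cells (ATCC HTB-132), 1 × 10^4 per well, were allowed to adhere for 14 h at 37 °C in 5% CO2. Medium was then replaced with supplemented RPMI plus test compound, giving 5% FBS final. Plates were incubated at 37 °C in 5% CO2, and cells were photographed before MTT addition. Untreated cells were recorded alongside.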

[4] = tested on: breast cancer cell line MDA-MB-468; experiment: MTT cytotoxicity assay; format: cell-based, human; conditions: 37 °C, 5% FBS, mean ± SD (n = 3); for Cellular Viability (%), MDA-MB-468 cells, 2 h: peptide 200 μg mL−1, 2 h; for Cellular Viability (%), MDA-MB-468 cells, 24 h: peptide 200 μg mL−1, 24 h; for Cellular Viability (%), MDA-MB-468 cells, 48 h: peptide 200 μg mL−1, 48 h
How it was run: as §1

[5] = tested on: E. coli ATCC 25922; experiment: Antibacterial activity, microdilution assay; format: cell-based; conditions: microdilution (CLSI), 96-well, 24 h at 37 °C, absorbance 620 nm, n = 2
How it was run: as §2

Row | Substance | Cellular Viability (%), Fibroblast cells, 2 h [1] | Cellular Viability (%), Fibroblast cells, 24 h [1] | Cellular Viability (%), Fibroblast cells, 48 h [1] | MIC, S. aureus ATCC 25923 [2] | morphological changes in MDA-MB-468 cells [3] | Cellular Viability (%), MDA-MB-468 cells, 2 h [4] | Cellular Viability (%), MDA-MB-468 cells, 24 h [4] | Cellular Viability (%), MDA-MB-468 cells, 48 h [4] | MIC, E. coli ATCC 25922 [5]
1 | RAQWRWQWR-NH2 [Peptide A2] | 100 ± 2 ^a % | 94 ± 2 ^a % | 87 ± 2 ^a % | 146 µM | significant morphological changes associated with the cytotoxic effect were not observed | 62 ± 4% | 63 ± 4% | 58 ± 6% | 146 µM
2 | RWQWAWQWR-NH2 [Peptide A5] | 99 ± 1 ^a % | 81 ± 1 ^b % | 82 ± 1 ^a % | 143 µM | morphological changes were observed, acquiring rounded forms | 71 ± 8% | 62 ± 7% | 64 ± 4% | 
3 | RWQWRAQWR-NH2 [Peptide A6] | 100 ± 2 ^a % | 88 ± 2 ^a % | 79 ± 4 ^a % |  | significant morphological changes associated with the cytotoxic effect were not observed | 55 ± 6% | 49 ± 5% | 52 ± 5% | 37 µM
4 | RWQWRWAWR-NH2 [Peptide A7] | 96 ± 5 ^a % | 100 ± 1 ^a % | 79 ± 5 ^a % | 140 µM | morphological changes were observed, acquiring rounded forms | 59 ± 6% | 57 ± 3% | 56 ± 1% | 18 µM
5 | RWQWRWQAR-NH2 [Peptide A8] | 100 ± 1 ^a % | 94 ± 1 ^a % | 85 ± 4 ^a % | 146 µM | significant morphological changes associated with the cytotoxic effect were not observed | 69 ± 5% | 62 ± 5% | 61 ± 6% | 37 µM
6 | RWQWRWQWA-NH2 [Peptide A9] | 100 ± 4 ^a % | 98 ± 3 ^a % | 100 ± 3 ^a % | 143 µM |  | 64 ± 7% | 55 ± 6% | 65 ± 7% | 143 µM
